Experiments:
HeLa = experiment: Antiproliferative activity against human HeLa cells incubated for 48 hrs by MTT assay; format: functional, cell-based
How it was run: (§1)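 MTT assay on F10 (murine melanoma), HeLa, A549, MCF-7 and 293T (human renal epithelium) cells. IC50 given as mean ± SD of three independent experiments.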

A549 = experiment: Antiproliferative activity against human A549 cells incubated for 48 hrs by MTT assay; format: functional, cell-based; details: A549, 48 h; how it was run: as §1
HEK-293T = experiment: Antiproliferative activity against human 293T cells incubated for 48 hrs by MTT assay; format: cell-based; how it was run: as §1
[1] = molecular target: Prostaglandin G/H synthase 1 (Homo sapiens, UniProt P23219); experiment: Inhibition of COX1 (unknown origin) using arachidonic acid as substrate incubated for 10 mins by Ellman's reagent based COX-1/COX-2 ELISA assay
Chain of Prostaglandin G/H synthase 1 (P23219 whole entry): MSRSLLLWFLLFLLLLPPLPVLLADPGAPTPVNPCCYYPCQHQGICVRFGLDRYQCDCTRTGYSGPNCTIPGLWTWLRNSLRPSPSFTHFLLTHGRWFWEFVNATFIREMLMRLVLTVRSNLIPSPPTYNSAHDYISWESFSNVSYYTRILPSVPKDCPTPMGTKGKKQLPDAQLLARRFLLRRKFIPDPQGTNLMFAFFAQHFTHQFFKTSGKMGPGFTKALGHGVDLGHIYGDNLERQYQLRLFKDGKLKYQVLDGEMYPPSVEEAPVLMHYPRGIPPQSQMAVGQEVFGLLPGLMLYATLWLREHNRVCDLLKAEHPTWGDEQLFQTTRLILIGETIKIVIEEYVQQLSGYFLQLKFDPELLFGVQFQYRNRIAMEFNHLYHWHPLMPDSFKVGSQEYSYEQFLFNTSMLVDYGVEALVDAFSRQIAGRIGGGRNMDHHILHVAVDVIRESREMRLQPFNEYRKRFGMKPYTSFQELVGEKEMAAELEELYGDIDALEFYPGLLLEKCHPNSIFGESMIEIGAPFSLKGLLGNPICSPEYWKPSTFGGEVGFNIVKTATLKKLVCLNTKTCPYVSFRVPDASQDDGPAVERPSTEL

B16-F10 [2] = experiment: Induction of apoptosis in mouse B16F10 cells assessed as viable cells at 3.125 uM incubated for 48 hrs by Annexin-V-FITC/propidium iodide staining-based flow cytometric analysis (reference value: 94%); format: functional; details: B16-F10, 48 h, read-out: Activity
How it was run: (§2)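 F10 cells were exposed to 0, 3.125, 6.25, 12.5 or 25 µM for 48 h. Cells were stained with Annexin V/PI and read by flow cytometry. Data are mean ± SD of three independent experiments.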

B16-F10 [3] = experiment: Induction of apoptosis in mouse B16F10 cells assessed as necrosis cells at 3.125 uM incubated for 48 hrs by Annexin-V-FITC/propidium iodide staining-based flow cytometric analysis (reference value: 0.186%); format: functional; how it was run: as §2
B16-F10 [4] = experiment: Induction of apoptosis in mouse B16F10 cells assessed as late apoptosis cells at 6.25 uM incubated for 48 hrs by Annexin-V-FITC/propidium iodide staining-based flow cytometric analysis (reference value: 2.88%); format: functional; how it was run: as §2
B16-F10 [5] = experiment: Induction of apoptosis in mouse B16F10 cells assessed as viable cells at 6.25 uM incubated for 48 hrs in presence of apoptosis inhibitor z-VAD-fmk by Annexin-V-FITC/propidium iodide staining-based flow cytometric analysis (reference value: 92.5%); format: functional; details: B16-F10, 48 h, read-out: Activity
B16-F10 [6] = experiment: Induction of apoptosis in mouse B16F10 cells assessed as necrosis cells at 12.5 uM incubated for 48 hrs in presence of apoptosis inhibitor z-VAD-fmk by Annexin-V-FITC/propidium iodide staining-based flow cytometric analysis (reference value: 0.558%); format: functional
B16-F10 [7] = experiment: Induction of apoptosis in mouse B16F10 cells incubated for 48 hrs by Annexin-V-FITC/propidium iodide staining-based flow cytometric analysis; format: functional, cell-based; how it was run: as §2
B16-F10 [8] = experiment: Induction of cell cycle arrest in mouse B16F10 cells assessed as cell accumulation at S phase at 12.5 uM incubated for 48 hrs by propidium iodide staining-based flow cytometric analysis (reference value: 14.16%); format: functional
B16-F10 [9] = experiment: Induction of cell cycle arrest in mouse B16F10 cells assessed as cell accumulation at G1 phase at 25 uM incubated for 48 hrs by propidium iodide staining-based flow cytometric analysis (reference value: 59.73%); format: functional
B16-F10 [10] = experiment: Induction of cell cycle arrest in mouse B16F10 cells assessed as cell accumulation at S phase at 25 uM incubated for 48 hrs by propidium iodide staining-based flow cytometric analysis (reference value: 14.16%); format: functional
B16-F10 [11] = experiment: Induction of cell cycle arrest in mouse B16F10 cells assessed as cell accumulation at G2 phase at 25 uM incubated for 48 hrs by propidium iodide staining-based flow cytometric analysis (reference value: 22.43%); format: functional

Structure (SMILES): NS(=O)(=O)c1ccc(-n2nc(C(=O)NCCCN3CCOCC3)cc2-c2ccc(C(F)(F)F)cc2)cc1
- IC50 (HeLa): 8.08 µM
- IC50 (A549): 11 µM
- IC50 (HEK-293T): 194 µM
- IC50 [1]: 32.1 µM
- viability at 3.125 µM (B16-F10 [2]): 86.5%
- Activity (B16-F10 [3]): 0.597%
- Activity (B16-F10 [4]): 7.9%
- viability at 6.25 µM (B16-F10 [5]): 88.8%
- Activity (B16-F10 [6]): 0.105%
- Activity (B16-F10 [7]): Dose-dependent effect
- Activity (B16-F10 [8]): 15.42%
- Activity (B16-F10 [9]): 50.93%
- Activity (B16-F10 [10]): 12.87%
- Activity (B16-F10 [11]): 33.6%
